What was measured:
Format in all cases: functional
[1] = Cytotoxicity against human CNS cancer cells assessed as growth inhibition after 48 hrs by SRB assay; details: Cancer cell lines
Summary of the method: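 NCI-60 five-dose data (0.01–100 μM) were grouped by tumour subpanel. A subpanel mean (MID) of GI50 was computed for the CNS cancer lines. A selectivity ratio was obtained as full-panel MID divided by subpanel MID: 3–6 counts as moderate, >6 as high.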

COLO 205 = experiment: Cytotoxicity against human COLO205 cells after 48 hrs by SRB assay; details: COLO 205, 48 h
Summary of the method: (§1)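 NCI-60 human tumour cell panel screen, second stage, run by the NCI Developmental Therapeutics Program. Compounds were tested at five concentrations (0.01, 0.1, 1, 10 and 100 μM). Percentage growth was plotted against log10 concentration for each cell line. GI50, TGI and LC50 were taken from these dose-response curves.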

CAKI-1 = experiment: Cytotoxicity against human Caki1 cells after 48 hrs by SRB assay; details: CAKI-1, 48 h; summary of the method: as §1
[2] = Cytotoxicity against human colon cancer cells assessed as growth inhibition after 48 hrs by SRB assay; details: Cancer cell lines
Summary of the method: (§2)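 Values come from the NCI-60 five-dose panel (0.01–100 µM). The subpanel MID is the mean GI50 over the lines of that tumour subpanel. The selectivity ratio is the full-panel MID divided by the subpanel MID; 3–6 is rated moderate and >6 high.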

BT-549 = experiment: Cytotoxicity against human BT549 cells after 48 hrs by SRB assay; details: BT-549, 48 h; summary of the method: as §1
A498 = experiment: Cytotoxicity against human A498 cells after 48 hrs by SRB assay; details: A498, 48 h; summary of the method: as §1
MDA-MB-435 = experiment: Cytotoxicity against human MDA-MB-435 cells after 48 hrs by SRB assay; details: MDA-MB-435, 48 h
Summary of the method: (§3)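 Second-stage NCI-60 panel run by the NCI Developmental Therapeutics Program, covering nine tumour subpanels. Five concentrations were tested: 0.01, 0.1, 1, 10 and 100 μM. Percentage growth at each level was plotted against log10 drug concentration. GI50, TGI and LC50 were read from these dose-response curves. Subpanel MID values were divided into the full-panel MID to give selectivity ratios.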

SNB-19 = experiment: Cytotoxicity against human SNB19 cells after 48 hrs by SRB assay; details: SNB-19, 48 h; summary of the method: as §3
PC-3 = experiment: Cytotoxicity against human PC3 cells after 48 hrs by SRB assay; details: PC-3, 48 h; summary of the method: as §3
CCRF-CEM = experiment: Cytotoxicity against human CCRF-CEM cells after 48 hrs by SRB assay; summary of the method: as §1
HCT-116 = experiment: Cytotoxicity against human HCT116 cells after 48 hrs by SRB assay; details: HCT-116, 48 h; summary of the method: as §1
MDA-MB-468 = experiment: Cytotoxicity against human MDA-MB-468 cells after 48 hrs by SRB assay; details: MDA-MB-468, 48 h; summary of the method: as §3
NCI-H460 = experiment: Cytotoxicity against human NCI-H460 cells after 48 hrs by SRB assay; details: NCI-H460, 48 h; summary of the method: as §3
SK-OV-3 = experiment: Cytotoxicity against human SKOV3 cells after 48 hrs by SRB assay; details: SK-OV-3, 48 h; summary of the method: as §3
M14 = experiment: Cytotoxicity against human M14 cells after 48 hrs by SRB assay; details: M14, 48 h; summary of the method: as §1
IGROV-1 = experiment: Cytotoxicity against human IGROV1 cells after 48 hrs by SRB assay; details: IGROV-1, 48 h; summary of the method: as §1
K562 = experiment: Cytotoxicity against human K562 cells after 48 hrs by SRB assay; details: K562, 48 h; summary of the method: as §1
HOP-92 = experiment: Cytotoxicity against human HOP92 cells after 48 hrs by SRB assay; details: HOP-92, 48 h; summary of the method: as §1
NCI-H23 = experiment: Cytotoxicity against human NCI-H23 cells after 48 hrs by SRB assay; details: NCI-H23, 48 h; summary of the method: as §3
SK-MEL-2 = experiment: Cytotoxicity against human SK-MEL-2 cells after 48 hrs by SRB assay; details: SK-MEL-2, 48 h; summary of the method: as §3
RPMI-8226 = experiment: Cytotoxicity against human RPMI8226 cells after 48 hrs by SRB assay; details: RPMI-8226, 48 h; summary of the method: as §3
HCT-15 = experiment: Cytotoxicity against human HCT15 cells after 48 hrs by SRB assay; details: HCT-15, 48 h; summary of the method: as §1
OVCAR-8 = experiment: Cytotoxicity against human OVCAR8 cells after 48 hrs by SRB assay; details: OVCAR-8, 48 h; summary of the method: as §3
HL-60(TB) = experiment: Cytotoxicity against human HL-60(TB) cells after 48 hrs by SRB assay; details: HL-60, 48 h
Summary of the method: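 NCI Developmental Therapeutics Program 60-cell-line screen, second stage: cells exposed to five concentrations (0.01, 0.1, 1, 10 and 100 μM). Growth is plotted against log10 concentration for each line, and GI50, TGI and LC50 are read from the dose-response curves.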

[3] = Cytotoxicity against human Hs578T cells after 48 hrs by SRB assay; details: Hs-578T; summary of the method: as §1
[4] = Cytotoxicity against human non-small cell lung cancer cells assessed as growth inhibition after 48 hrs by SRB assay; details: Cancer cell lines; summary of the method: as §2
SK-MEL-5 = experiment: Cytotoxicity against human SK-MEL-5 cells after 48 hrs by SRB assay; details: SK-MEL-5, 48 h; summary of the method: as §3
[5] = Cytotoxicity against human ovarian cancer cells assessed as growth inhibition after 48 hrs by SRB assay; details: Cancer cell lines; summary of the method: as §2
[6] = read-out: LC50 (the source's name)

## O=C1c2ccccc2C(=O)c2c1cc(SCc1ccccc1)c1nsnc21
[1]
  GI50: 9.48 µM
COLO 205
  GI50: 35.5 µM
  LC50: > 50 µM
  TGI: > 50 µM
CAKI-1
  GI50: 9.68 µM
  LC50 (concentration causing 50% net cell kill): > 50 µM
  TGI: 26.2 µM
[2]
  GI50: 16.1 µM
BT-549
  GI50: 15.2 µM
  LC50: > 50 µM
  TGI: 28.4 µM
A498
  GI50: > 50 µM
  LC50 (concentration killing 50% of cells): > 50 µM
  TGI: > 50 µM
MDA-MB-435
  GI50: 9.19 µM
  LC50: 37.3 µM
  TGI: 18.5 µM
SNB-19
  GI50: 12.7 µM
  LC50: > 50 µM
  TGI: 38.8 µM
PC-3
  GI50: 10.8 µM
  LC50 (concentration killing 50% of cells): 50.1 µM
  TGI: 43.4 µM
CCRF-CEM
  GI50: 1.3 µM
  LC50: > 50 µM
  TGI: 5.06 µM
HCT-116
  GI50: 7.29 µM
  TGI: 14.2 µM
HCT-116; [6]
  CC50: 27.5 µM
MDA-MB-468
  GI50: 0.89 µM
  LC50: 4.21 µM
  TGI: 1.93 µM
NCI-H460
  GI50: > 50 µM
  LC50 (concentration killing 50% of cells): 32.8 µM
  TGI: 16.8 µM
SK-OV-3
  GI50: 13.7 µM
  LC50: > 50 µM
  TGI: 18.5 µM
M14
  GI50: 26 µM
  LC50: > 50 µM
  TGI: > 50 µM
IGROV-1
  GI50: 6.06 µM
  LC50: 38.9 µM
  TGI: 15.4 µM
K562
  GI50: 1.47 µM
  LC50: > 50 µM
  TGI: 6.5 µM
HOP-92
  GI50: 6.05 µM
  LC50 (concentration giving 50% net cell kill): > 50 µM
  TGI: > 50 µM
NCI-H23
  GI50: 8.25 µM
  LC50: > 50 µM
  TGI: > 50 µM
SK-MEL-2
  GI50: 8.58 µM
  LC50: 33.7 µM
  TGI: 18.6 µM
RPMI-8226
  GI50: 8.45 µM
  LC50: > 50 µM
  TGI: 33.4 µM
HCT-15
  GI50: 8.27 µM
  LC50: 35.3 µM
  TGI: 17.1 µM
OVCAR-8
  GI50: 3.5 µM
  TGI: 25.8 µM
OVCAR-8; [6]
  CC50: > 50 µM
HL-60(TB)
  GI50: 1.63 µM
  LC50: > 50 µM
  TGI: > 50 µM
[3]
  GI50: 17.3 µM
  LC50: > 50 µM
  TGI: > 50 µM
[4]
  GI50: 9.57 µM
SK-MEL-5
  GI50: 7.17 µM
  LC50: 49.8 µM
  TGI: 21.2 µM
[5]
  GI50: 8.4 µM

Source: ChEMBL document CHEMBL3621107, “Ring fusion strategy for synthesis and lead optimization of sulfur-substituted anthra[1,2-c][1,2,5]thiadiazole-6,11-dione derivatives as promising scaffold of antitumor agents” (Eur J Med Chem, 2015)
